Screening results as filed in PubChem BioAssay.
core dimer inh: blocks dimerization of HCV core protein; TR-FRET GST/Flag-core106 dimerization, 1536-well; inhibition, % at 5 µM; AID 1899; hit rate 0.33% among 300,000;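 active = inhibition above the mean of all tested compounds plus 3 SD, set per screening campaign, cut at about 45% in these data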
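System – GST-tagged and Flag-tagged HCV core protein residues 1-106 · Repeats – one well for each compound · Technique – TR-FRET 671 and 617 nm emission · Doses – one concentration, 5 µM, in 0.5% DMSO · Times – 4 h, 22.5 °C incubation · Also added – Eu donor and XL665 acceptor anti-tag antibodies · Measure – percent inhibition of core106 dimerization signal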
HCV NS3 hel inh: HCV NS3 helicase inhibition; NS3 helicase DNA unwinding, Cy5 molecular beacon fluorescence; inhibition, % at 10.9 µM; hit rate 0.56% among 290,000; AID 1800;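 active = inhibition above the mean of all tested compounds plus 3 SD, set per campaign, cut at about 35% in these data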
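Measured by: Cy5 fluorescence, 0 and 60 min reads / Assay system: NS3 helicase fragment of HCV / Control set: low DMSO, high thioflavine S at 110 µM / Times: 1 h reaction at 25 °C, ATP-initiated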
pCIP destab: lowers stability of the mouse p/CIP coactivator protein; F442A p/CIP-EGFP cells, EGFP fluorescence, 16 h; hit rate 0.01% among 290,000; decrease of EGFP signal, % at 10 µM;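 active = EGFP signal decrease of at least 30% at 10 µM or well 3 SD below plate mean, unless failing retest; inactive = the rest, including hits failing retest or dose response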
GPR7 antagonist: human neuropeptides B/W receptor 1 antagonism; P48145; GPR7-expressing cells, fluorescence antagonist assay; inhibition, % at 4.4 µM; hit rate 1.1% among 290,000; in the data active = inhibition above about 16%, passing the limit was not always enough;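 also: cells stimulated with the agonist NPW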
DNA FID counter: counter-screen for HCV NS3 helicase inhibitors: DNA intercalator displacement; inhibition, % at 7.9 µM; AID 1845; DNA fluorescent intercalator displacement, fluorescence; hit rate 0.17% among 290,000; in the data active = inhibition above about 37%;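 also: higher means more ethidium bromide displaced from hairpin DNA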
GPR7 antag conf: confirmation of human GPR7 antagonists; shares compounds with GPR7 antagonist; AID 1952; inhibition, % at 4.4 µM; GPR7-expressing cells, calcium fluorescence antagonist mode; hit rate 52% among 2,400; in the data active = inhibition above about 24%;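 also: stimulated with the GPR7 agonist NPW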
MCHR1 antag: antagonizes human MCHR1, a GPR7 antagonist counter-screen; shares compounds with GPR7 antagonist; MCHR1-expressing cells, fluorescence antagonist assay; inhibition, % at 4.4 µM; hit rate 62% among 2,400; in the data active = inhibition above about 22%
A number is an active result; 0 = inactive; - = no result given. Only some compounds are listed: those with a hit (about 1.9% of all), similar ones and a draw of the others.

SMILES	core dimer inh	HCV NS3 hel inh	pCIP destab	GPR7 antagonist	DNA FID counter	GPR7 antag conf	MCHR1 antag
O=C(O)/C(=C/c1ccco1)NC(=O)c1ccccc1	0	0	0	0	0	-	-
CN1C(=O)/C(=C\c2ccc(N(C)C)cc2)OC1=S	-	0	0	44	0	44	52
O=C(CSc1nc2sccc2c(=O)[nH]1)N1CCN(c2ccccc2)CC1	0	0	0	0	0	-	-
Cc1ccc2nc(NC(=O)c3ccc4ncsc4c3)sc2c1	0	0	0	0	0	-	-
CC(=O)c1ccc(NC(=S)NC(C)c2ccc(Cl)cc2Cl)cc1 (configuration not stated)	0	0	0	44	0	61	73
COc1ccccc1N1CCN(CC(=O)Nc2ccc(C)c(F)c2)CC1	0	0	0	26	0	0	0
O=C1CC(/C=C/c2ccccn2)=Nc2ccccc2N1	0	0	0	0	0	-	-
COc1ccc(C(=O)N/N=C/c2ccc(OC)c(COc3ccc(F)cc3)c2)cc1	0	0	0	0	0	-	-
Cc1ccc(O)c(NC(=O)C2CCCN2C(=O)OCc2ccccc2)c1 (configuration not stated)	0	0	0	0	0	-	-
Cc1ccccc1NC(=O)Nc1ccc(C(F)(F)F)cc1	0	0	0	54	0	69	52
COc1ccc(S(=O)(=O)N2CCCCCC2)cc1C(=O)N(C)CC(=O)Nc1cc(C)ccc1C	-	0	0	30	0	0	0
COc1ccc(Cc2nc3ccc(C(=O)N4CCN(C)C(C)C4)cc3o2)cc1OC (configuration not stated)	0	0	0	0	0	-	-
Cc1ccc(-c2nn(C)c(=O)c3ccccc23)cc1CNC(=O)NC1CCCCC1	0	0	0	0	0	-	-
COC(=O)CC1(C(=O)OC)Oc2ccc(Br)cc2C(=O)N1c1cccc(Cl)c1Cl (configuration not stated)	0	0	0	30	0	32	53
Cc1ccc(C(C)C)c(OCCNCc2ccccc2)c1	0	0	0	30	0	0	68
COc1cccc(OCc2cc(C(=O)NCc3cnc4ccccn34)no2)c1	0	0	0	29.8	0	32.9	48.2
CCN(CC#CCC(O)(c1ccccc1)C1CCCC1)C(C)C (configuration not stated)	0	0	0	29	0	0	0
CCn1c(=O)cc(OCC(=O)NCCCN2CCCC2=O)c2ccccc21	0	0	0	0	0	-	-
CSc1nsc(SCC(=O)Nc2ccccc2F)n1	0	0	0	0	0	-	-
Cc1c(Cl)sn(-c2ccc(Cl)cc2)c1=O	-	0	0	25	0	73	91
CCC(C(=O)Nc1cccc(C(F)(F)F)c1)c1ccccc1 (configuration not stated)	0	0	0	28	0	0	47
CCOC(=O)c1ccc(CNC(=O)c2cc(COc3ccccc3SC)on2)o1	0	0	0	44	0	0	45
CN1CCN(C(=O)c2ccc(Cl)c(S(=O)(=O)N3CCCCC3)c2)CC1	0	0	0	0	0	-	-
CCOC(=O)c1c(NC(=O)CSc2ncccn2)sc2c1CCN(Cc1ccccc1)C2	-	0	0	27	0	0	51
Cc1ccccc1NS(=O)(=O)c1cc2c3c(c1)C(C)C(=O)N3CCC2 (configuration not stated)	0	0	0	0	0	-	-
Cc1ccc2sc(N(CCCN(C)C)C(=O)CN3C(=O)c4ccccc4C3=O)nc2c1C	0	0	0	27	0	60	56
O=C(O)CCNC(=O)C12CC3CC(CC(C3)C1)C2	0	0	0	0	0	-	-
CCOC(=O)c1cc(C#N)c(N2CCN(c3ccc(OC)cc3)CC2)[nH]c1=O	0	0	0	0	0	-	-
